# Results as given in ChEMBL document CHEMBL1212775, “A novel class of meso-tetrakis-porphyrin derivatives exhibits potent activities against hepatitis C virus genotype 1b replicons in vitro” (Antimicrob Agents Chemother, 2010).
# Key:
# Hepatitis C virus [1] = test: Antiviral activity against Hepatitis C virus genotype 1b Con1 infected in human Huh-luc/neo-ET replicon cells assessed as reduction of replicon luciferase signal after 72 hrs by luciferase reporter assay; type: functional, organism-based, Hepacivirus hominis
# In short: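 Replicon cells grown without G418, seeded at 5 × 10^3 per well, treated next day in duplicate with serial dilutions (DMSO control) at 37°C for 72 h. After a PBS wash, cells lysed in ice-cold passive lysis reagent and firefly luciferase RLU read as percent of compound-free control. EC50 by nonlinear regression of the dose-effect curve.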
# Hepatitis B virus = test: Antiviral activity against Hepatitis B virus infected in human 2.2.15 cells assessed as reduction of […] after 72 hrs by southern DNA hybridization method; type: functional, organism-based; conditions: HepG2 2.2.15, 72 h
# [2] = tested on: Human immunodeficiency virus 1; test: Antiviral activity against Human immunodeficiency virus 1 3B virus infected in human MT2 cells assessed as inhibition of virus-induced cytopathic effect by colorimetry; type: functional, organism-based
# In short: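 MT-2 cells, 1 × 10^3 per well in triplicate, infected with HIV-1 IIIB at 0.1 TCID50/cell and cultured with compounds. Viral CPE quantified by MTT colorimetry after 5 days to estimate EC50.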
# Hepatitis C virus [3] = test: Antiviral activity against Hepatitis C virus genotype 1b Con1 infected in human Huh-luc/neo-ET replicon cells assessed as reduction of replicon luciferase signal after 72 hrs by luciferase reporter assay in presence of 5% fetal bovine serum; type: functional, organism-based, Hepacivirus hominis
# In short: (§1)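 Huh-luc/neo-ET cells without G418, incubated with serially diluted compounds in medium containing 5%, 10%, 20% or 40% (vol/vol) FBS. Firefly luciferase read after 72 h. EC50 from dose-effect curves. The 0% value is a theoretical EC50 extrapolated from the plot of EC50 versus serum level. Means ± SD of three independent experiments.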
# Hepatitis C virus [4] = test: Antiviral activity against Hepatitis C virus genotype 1b Con1 infected in human Huh-luc/neo-ET replicon cells assessed as reduction of replicon luciferase signal after 72 hrs by luciferase reporter assay in presence of 10% fetal bovine serum; type: functional, organism-based, Hepacivirus hominis; in short: as §1
# Hepatitis C virus [5] = test: Antiviral activity against Hepatitis C virus genotype 1b Con1 infected in human Huh-luc/neo-ET replicon cells assessed as inhibition of virus-induced cytopathic effect after 24 hrs by luciferase reporter assay; type: functional, organism-based, Hepacivirus hominis
# In short: (§2)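 Huh-luc/neo-ET cells seeded at 1 × 10^5 per well and treated with DMSO or serially diluted compound up to 250 nM. Harvested at 24 or 48 h. Luciferase run in triplicate and RLU normalized to total protein (Bradford), expressed as percent of mock control. Three independent repeats averaged.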
# Hepatitis C virus [6] = test: Antiviral activity against Hepatitis C virus genotype 1b Con1 infected in human Huh-luc/neo-ET replicon cells assessed as inhibition of virus-induced cytopathic effect after 48 hrs by luciferase reporter assay; type: functional, organism-based, Hepacivirus hominis; in short: as §2
# Hepatitis C virus [7] = test: Antiviral activity against Hepatitis C virus genotype 1b Con1 infected in human Huh-luc/neo-ET replicon cells assessed as reduction in viral RNA level after 24 hrs by RT-PCR; type: functional, organism-based, Hepacivirus hominis
# In short: (§3)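 Cells seeded at 1 × 10^5 per well and treated with DMSO or compound up to 250 nM for 24, 48 or 72 h. Total RNA diluted to 50 ng/μl. Replicon RNA (5′ UTR) measured in triplicate by one-step qRT-PCR, normalized to β-actin mRNA, and expressed as percent of mock control. Three independent repeats.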
# Hepatitis C virus [8] = test: Antiviral activity against Hepatitis C virus genotype 1b Con1 infected in human Huh-luc/neo-ET replicon cells assessed as reduction in viral RNA level after 72 hrs by RT-PCR; type: functional, organism-based, Hepacivirus hominis; in short: as §3
# [9] = Cytotoxicity against human Huh-7 cells by luminescence based cell viability assay
smiles,measurement,setting,value
O=C(O)c1cc(C(=O)O)cc(-c2ccc(-c3c4nc(c(-c5ccc(-c6cc(C(=O)O)cc(C(=O)O)c6)cc5)c5ccc([nH]5)c(-c5ccc(-c6cc(C(=O)O)cc(C(=O)O)c6)cc5)c5ccc([nH]5)c(-c5ccc(-c6cc(C(=O)O)cc(C(=O)O)c6)cc5)c5nc3C=C5)C=C4)cc2)c1,EC50,Hepatitis C virus [1],24 nM
same,EC50,Hepatitis B virus,> 20 µM
same,EC50,[2],3.67 µM
same,EC50,Hepatitis C virus [3],13 nM
same,EC50,Hepatitis C virus [4],24 nM
same,EC50,Hepatitis C virus [5],57.8 nM
same,inhibition,Hepatitis C virus [5]; Hepacivirus hominis,Dose-dependent effect
same,EC50,Hepatitis C virus [6],19.2 nM
same,inhibition,Hepatitis C virus [6]; Hepacivirus hominis,Dose-dependent effect
same,EC50,Hepatitis C virus [7],67.8 nM
same,inhibition,Hepatitis C virus [7]; Hepacivirus hominis,Dose-dependent effect
same,EC50,Hepatitis C virus [8],29.2 nM
same,inhibition,Hepatitis C virus [8]; Hepacivirus hominis,Dose-dependent effect
same,CC50,[9],> 50 µM
